Test results taken from PMC11261800 (Heliyon, 2024).

Test system: HFF-1 cells
Test: SA-β-gal activity in D-gal-induced premature aging of HFF-1 cells
Format: cell-based, human
Details: 500 μg/mL
How it was run: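 HFF-1 fibroblasts were seeded at 2 × 10^4 cells/well and cultured for 24 h. Growth medium was replaced for 72 h with test sample solution containing D-gal at 20 mg/mL final. SA-β-gal activity was detected by X-gal staining, and blue positive cells were viewed by microscopy and counted against the D-gal-injured and blank control groups.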

For `N[C@@H](CCC(=O)N[C@@H](CS)C(=O)NCC(=O)O)C(=O)O` [GSH], the “decrease of SA-β-gal positive staining rate compared with the D-gal group” value was 50.61%.
